# Test results taken from PubChem BioAssay.
# Activity calls are given as the source filed them.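 The calls were made as follows, unless noted: active = calcium signal ratio cut to more than 3 SD under the fully stimulated control mean yet still positive, in both repeats and the primary screen; inactive = the rest.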
# Target: Short transient receptor potential channel 4 (Mus musculus) (UniProt Q9QUQ5)
# Assay: inhibitors of mouse TRPC4 channel, confirmation, cell-based, Fluo4, HEK293 TRPC4beta/mu-opioid (AID 2636;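 active = calcium signal cut by more than 3 SD below the full-agonist control yet still positive, in both repeats and the earlier primary screen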)
# Settings: DAMGO, Fluo4 calcium flux, at 10 µM; active compounds read high
# Method in brief: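 System: HEK293 stable line with TRPC4beta plus mu-opioid receptor; reagent: DAMGO, mu-opioid agonist, submaximal dose then maximally activating dose; doses: single final compound concentration of 10 µM; times: compound pre-incubation 110 s before DAMGO; technique: Fluo4 calcium flux fluorescence, kinetic read; repeats: duplicate wells for each compound, averaged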
# Chain of Short transient receptor potential channel 4 (Mus musculus) (Q9QUQ5 whole entry, looked up): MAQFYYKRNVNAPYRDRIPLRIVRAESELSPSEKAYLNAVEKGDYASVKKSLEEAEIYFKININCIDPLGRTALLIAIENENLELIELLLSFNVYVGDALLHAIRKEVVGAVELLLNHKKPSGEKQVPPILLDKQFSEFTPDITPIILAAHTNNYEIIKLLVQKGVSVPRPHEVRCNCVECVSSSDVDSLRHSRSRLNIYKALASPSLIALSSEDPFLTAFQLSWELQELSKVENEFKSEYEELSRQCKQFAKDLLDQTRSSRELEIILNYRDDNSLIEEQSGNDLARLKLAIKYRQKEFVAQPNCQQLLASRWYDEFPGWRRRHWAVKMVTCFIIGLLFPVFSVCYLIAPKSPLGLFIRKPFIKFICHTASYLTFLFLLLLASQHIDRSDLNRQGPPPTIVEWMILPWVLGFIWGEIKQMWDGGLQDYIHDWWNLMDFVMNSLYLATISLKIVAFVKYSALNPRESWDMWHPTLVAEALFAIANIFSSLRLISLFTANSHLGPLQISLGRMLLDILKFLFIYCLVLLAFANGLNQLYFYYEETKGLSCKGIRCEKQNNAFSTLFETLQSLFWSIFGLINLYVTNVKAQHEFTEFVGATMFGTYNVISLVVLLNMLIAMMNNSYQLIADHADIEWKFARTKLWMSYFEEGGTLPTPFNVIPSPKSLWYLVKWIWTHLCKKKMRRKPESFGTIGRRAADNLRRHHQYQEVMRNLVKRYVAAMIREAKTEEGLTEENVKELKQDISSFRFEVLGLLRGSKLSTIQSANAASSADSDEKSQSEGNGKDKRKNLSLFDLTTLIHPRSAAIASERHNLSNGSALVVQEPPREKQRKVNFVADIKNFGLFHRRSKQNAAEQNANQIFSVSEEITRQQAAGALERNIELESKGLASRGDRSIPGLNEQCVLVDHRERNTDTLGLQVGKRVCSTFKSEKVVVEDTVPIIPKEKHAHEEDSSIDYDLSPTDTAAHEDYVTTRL
SMILES,inhibition,outcome
Cc1ccccc1Cn1c(=N)n(CC(O)c2ccco2)c2ccccc21 (stereo not drawn),89% (active),
CN1CCN(c2ccc(NC(=O)c3ccc(-c4ccc(Cl)cc4)o3)cc2)CC1,85% (active),
COc1cc(C(F)(F)F)nc2c(Br)c(C(C)(C)C)nn12,92% (active),
Clc1cccc(C[n+]2cc(-c3ccccc3)n3c2CCC3)c1,95% (active),
COC(=O)c1ccc(CSc2nc3ccccc3c(=O)n2CC(C)C)o1,82% (active),
CN(C)c1ccc(NC(=O)CN2C3CCCC2CC(NC(=O)c2ccccc2)C3)cc1 (stereo not drawn),71% (active),
Cc1ccn2c(CNCCCn3cccn3)c(C(=O)N3CCCCCC3)nc2c1,78% (active),
O=C(O)c1ccc(N/N=C/c2ccc(-c3cccc(Cl)c3)o2)cc1,87% (active),
NS(=O)(=O)c1ccc(CCNCc2ccccc2OCc2ccc(Cl)cc2)cc1,87% (active),
CCCCn1c(NCCO)nc2ccccc21,92% (active),
CCCOc1ccc(-c2nc(SCc3ccccc3)[nH]c(=O)c2C#N)cc1OC,66% (active),
NC(=O)c1nsc(C(=O)N(Cc2ccccc2Cl)C(C(=O)NCC2CCCO2)c2ccc(O)cc2)c1N (stereo not drawn),90% (active),
N#Cc1cccc2c1-c1ccccc1/C2=N/NC(N)=O,86% (active),
CCCn1c(NC(=O)c2ccc(Cl)c(S(=O)(=O)N3CCCC3)c2)nc2ccccc21,69% (active),
CCOC(=O)C(C)Sc1nc2c(c(=O)[nH]c(=O)n2C)n1Cc1ccc(Cl)cc1 (stereo not drawn),93% (active),
OCCNc1nc2ccccc2n1CCN1CCCCC1,91% (active),
Cc1cc(N2CCC(C)CC2)nc2cccc(O)c12,95% (active),
CCCN1C2=NCCN2c2cc(C)c(C)cc21,91% (active),
COc1ccc(C2NC(C(=O)O)Cc3c2[nH]c2ccccc32)cc1CN1CCN(c2ccc(F)cc2)CC1 (stereo not drawn),58% (active),
COc1cc(CNC2CCCC2)cc(Cl)c1OCc1ccc(F)cc1,82% (active),

SMILES,inhibition,outcome
CC1CCN(C(C)C(=O)Nc2ccccc2-c2ccccc2)CC1 (stereo not drawn),82% (active),
COc1cccc(C(=O)C2CCCN(Cc3cccn3-c3ccccn3)C2)c1 (stereo not drawn),44% (active),
N=c1c2c(n(Cc3ccccc3)c3c1CCC3)CCC2,65% (active),
OCC1(CCCc2ccccc2)CCN(Cc2cc(F)ccc2F)CC1,92% (active),
N#Cc1c(NC(=O)C2CC(Cl)=CCC2C(=O)O)sc2c1CCCCC2 (stereo not drawn),51% (active),
c1ccc2[nH]c(CCCCc3nc4ccccc4[nH]3)nc2c1,85% (active),
CN(C)CCN1C(=O)C2C(C(=O)Nc3cc(Cl)cc(Cl)c3)C3C=CC2(O3)C1C(=O)NC1CCCCC1 (stereo not drawn),71% (active),
CCc1cccc(OCC(=O)Nc2ccc(C(=O)O)cc2NC(=O)COc2cccc(CC)c2)c1,93% (active),
CCc1ccc2nc(N=C(N)N)nc(C)c2c1,93% (active),
C=CCOc1ccc(Br)cc1CNC(C)(C)CO,94% (active),
O=c1c2ccccc2[nH]c(=S)n1CCN1CCN(Cc2ccccc2)CC1,75% (active),
CN(CC(=O)NC1CCCc2ccccc21)C1CCCCC1 (stereo not drawn),80% (active),
Cc1cc(C(=O)N/N=C\c2cc(C(C)(C)C)ccc2O)n[nH]1,84% (active),
CC1(C)CC2CC(C)(CN2C(=O)c2cc(-c3ccc(O)cc3)on2)C1 (stereo not drawn),81% (active),
OCC1(Cc2ccccc2)CCCN(Cc2cnn(-c3ccccc3)c2)C1 (stereo not drawn),91% (active),
CCOc1ccccc1CN1CCC(n2nccc2NC(=O)CCc2ccccc2)CC1,97% (active),
CCCOc1cccc(C(=O)NCCNC(=O)c2ccco2)c1,,inactive
Brc1ccc(CN2C3=NCCCN3c3ccccc32)cc1,96% (active),
Cc1[nH]n(C)c(=O)c1C(=O)c1c(-c2c(Cl)cccc2Cl)noc1C,90% (active),

# Target: Short transient receptor potential channel 4 (Mus musculus) (UniProt Q9QUQ5)
# Assay: inhibitors of mouse TRPC4 channel, confirmation, cell-based, second round, Fluo4, HEK293 TRPC4beta/mu-opioid, 1 µM (AID 2637);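 as to inhibition: percent of integrated ratio relative to wells lacking test compound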
# Settings: Fluo4 calcium flux, DAMGO, at 1 µM; active compounds read high
# Method in brief: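 test system = HEK293 stable line co-expressing TRPC4beta and mu-opioid receptor | schedule = dye loading 45 min room temperature, compound pre-incubation 110 s | controls = DAMGO ECmax control wells and wells without test compound | reagent = DAMGO, submaximal then ECmax | signal = kinetic Fluo4 Ca2+ fluorescence reading | replication = duplicates | compound = 1 µM single point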
SMILES,inhibition,outcome
Cc1ccccc1Cn1c(=N)n(CC(O)c2ccco2)c2ccccc21 (stereo not drawn),58% (active),
CN1CCN(c2ccc(NC(=O)c3ccc(-c4ccc(Cl)cc4)o3)cc2)CC1,58% (active),
COc1cc(C(F)(F)F)nc2c(Br)c(C(C)(C)C)nn12,65% (active),
Clc1cccc(C[n+]2cc(-c3ccccc3)n3c2CCC3)c1,51% (active),
COC(=O)c1ccc(CSc2nc3ccccc3c(=O)n2CC(C)C)o1,41% (active),
CN(C)c1ccc(NC(=O)CN2C3CCCC2CC(NC(=O)c2ccccc2)C3)cc1 (stereo not drawn),,inactive
Cc1ccn2c(CNCCCn3cccn3)c(C(=O)N3CCCCCC3)nc2c1,47% (active),
O=C(O)c1ccc(N/N=C/c2ccc(-c3cccc(Cl)c3)o2)cc1,42% (active),
NS(=O)(=O)c1ccc(CCNCc2ccccc2OCc2ccc(Cl)cc2)cc1,54% (active),
CCCCn1c(NCCO)nc2ccccc21,66% (active),
CCCOc1ccc(-c2nc(SCc3ccccc3)[nH]c(=O)c2C#N)cc1OC,,inactive
NC(=O)c1nsc(C(=O)N(Cc2ccccc2Cl)C(C(=O)NCC2CCCO2)c2ccc(O)cc2)c1N (stereo not drawn),,inactive
N#Cc1cccc2c1-c1ccccc1/C2=N/NC(N)=O,81% (active),
CCCn1c(NC(=O)c2ccc(Cl)c(S(=O)(=O)N3CCCC3)c2)nc2ccccc21,,inactive
CCOC(=O)C(C)Sc1nc2c(c(=O)[nH]c(=O)n2C)n1Cc1ccc(Cl)cc1 (stereo not drawn),68% (active),
OCCNc1nc2ccccc2n1CCN1CCCCC1,,inactive
Cc1cc(N2CCC(C)CC2)nc2cccc(O)c12,83% (active),
CCCN1C2=NCCN2c2cc(C)c(C)cc21,48% (active),
COc1ccc(C2NC(C(=O)O)Cc3c2[nH]c2ccccc32)cc1CN1CCN(c2ccc(F)cc2)CC1 (stereo not drawn),,inactive
COc1cc(CNC2CCCC2)cc(Cl)c1OCc1ccc(F)cc1,,inactive

SMILES,inhibition,outcome
CC1CCN(C(C)C(=O)Nc2ccccc2-c2ccccc2)CC1 (stereo not drawn),36% (active),
COc1cccc(C(=O)C2CCCN(Cc3cccn3-c3ccccn3)C2)c1 (stereo not drawn),,inactive
N=c1c2c(n(Cc3ccccc3)c3c1CCC3)CCC2,,inactive
OCC1(CCCc2ccccc2)CCN(Cc2cc(F)ccc2F)CC1,,inactive
N#Cc1c(NC(=O)C2CC(Cl)=CCC2C(=O)O)sc2c1CCCCC2 (stereo not drawn),,inactive
c1ccc2[nH]c(CCCCc3nc4ccccc4[nH]3)nc2c1,55% (active),
CN(C)CCN1C(=O)C2C(C(=O)Nc3cc(Cl)cc(Cl)c3)C3C=CC2(O3)C1C(=O)NC1CCCCC1 (stereo not drawn),,inactive
CCc1cccc(OCC(=O)Nc2ccc(C(=O)O)cc2NC(=O)COc2cccc(CC)c2)c1,,inactive
CCc1ccc2nc(N=C(N)N)nc(C)c2c1,,inactive
C=CCOc1ccc(Br)cc1CNC(C)(C)CO,39% (active),
O=c1c2ccccc2[nH]c(=S)n1CCN1CCN(Cc2ccccc2)CC1,44% (active),
CN(CC(=O)NC1CCCc2ccccc21)C1CCCCC1 (stereo not drawn),,inactive
Cc1cc(C(=O)N/N=C\c2cc(C(C)(C)C)ccc2O)n[nH]1,,inactive
CC1(C)CC2CC(C)(CN2C(=O)c2cc(-c3ccc(O)cc3)on2)C1 (stereo not drawn),,inactive
OCC1(Cc2ccccc2)CCCN(Cc2cnn(-c3ccccc3)c2)C1 (stereo not drawn),42% (active),
CCOc1ccccc1CN1CCC(n2nccc2NC(=O)CCc2ccccc2)CC1,69% (active),
CCCOc1cccc(C(=O)NCCNC(=O)c2ccco2)c1,,inactive
Brc1ccc(CN2C3=NCCCN3c3ccccc32)cc1,75% (active),
Cc1[nH]n(C)c(=O)c1C(=O)c1c(-c2c(Cl)cccc2Cl)noc1C,42% (active),
